Activity calls are given as the source filed them.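 The calls were made as follows: active = at least one off-target enzyme showing weaker fluorescent probe labeling in any proteome panel; inactive = no off-target enzyme affected in any panel.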
What follows are molecules tested on Soluble Proteome (assay: anti-target inhibition in MCF7 proteome, late-stage follow-up, selectivity assay for PAD4 inhibitor project, cell lysate, gel-based fluorescence, soluble and membrane fractions (AID 651628)). Conditions: CA-Rh gel-based ABPP, anti-target count, at 10 µM, hits give high values.
Method in brief: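 Test system: MCF7 cell proteome, soluble or membrane fraction / Amount: proteome protein concentration of 1 mg/ml / Schedule: compound 1 h, probe 1 h, 25 °C / Buffer or medium: DPBS / Detection: SDS-PAGE separation with in-gel fluorescence scanning of labelled bands / Also added: Chloroacetamide-rhodamine (CA-Rh) labelling probe, 10 µM / Doses: compound at 10 or 50 µM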

Structure (SMILES) | number of anti-targets
O=C1C(O)=C(O)C(=O)c2ncccc21 | 0 (inactive)
NC1=CC(=O)c2ccc(-c3cccc(C(=O)O)n3)nc2C1=O | 0 (inactive)
NC1=CC(=O)c2ccc(-c3ccccn3)nc2C1=O | 0 (inactive)
COC1=C(Br)C(=O)c2ncccc2C1=O | > 5 (active)
COC1=CC(=O)c2nc(C#N)ccc2C1=O | > 5 (active)
COC1=C(N)C(=O)c2nc(-c3nc(C(=O)O)c(C)c(-c4ccc(OC)c(OC)c4O)c3N)ccc2C1=O | 0 (inactive)
NC1=CC(=O)c2cccnc2C1=O | 0 (inactive)
COC1=C(Br)C(=O)c2nc(-c3ccccn3)ccc2C1=O | 0 (inactive)
COC(=O)c1cccc(-c2ccc3c(n2)C(=O)C(N)=CC3=O)n1 | 0 (inactive)
COC1=C(I)C(=O)c2nc(C#N)ccc2C1=O | > 5 (active)
COC(=O)c1nc(C(=O)OC)c(NC(C)=O)c(-c2ccccc2Br)c1C | 0 (inactive)
O=C1C=C(Br)C(=O)c2ncccc21 | > 5 (active)
COC(=O)c1cccc(-c2ccc3c(n2)C(=O)C(Br)=CC3=O)n1 | 0 (inactive)
COC1=C(N)C(=O)c2ncccc2C1=O | 0 (inactive)
